# Rows were chosen to be rich in hits. Some 1.2% of all compounds tested hit in one or more screens of this group.
# proCasp3 act – activators of human procaspase-3 D3A mutant, primary screen, biochemical, absorbance, PC-3 D3A mutant, single concentration; Caspase-3 (Homo sapiens), P42574; recombinant procaspase-3 D3A, Ac-DEVD-pNA absorbance 405 nm; activation, % at 8.5 µM; AID 463141, 2010; hit rate 0.11% among 330,000;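 active means activation above the mean of all tested compounds plus 3 SD, cut at about 21% in these data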;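 further: 0% = DMSO alone and 100% = DMSO wells spiked with extra 5 µM PC-3 D3A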
# Target sequence (P42574 whole entry D9A/D28A/D175A): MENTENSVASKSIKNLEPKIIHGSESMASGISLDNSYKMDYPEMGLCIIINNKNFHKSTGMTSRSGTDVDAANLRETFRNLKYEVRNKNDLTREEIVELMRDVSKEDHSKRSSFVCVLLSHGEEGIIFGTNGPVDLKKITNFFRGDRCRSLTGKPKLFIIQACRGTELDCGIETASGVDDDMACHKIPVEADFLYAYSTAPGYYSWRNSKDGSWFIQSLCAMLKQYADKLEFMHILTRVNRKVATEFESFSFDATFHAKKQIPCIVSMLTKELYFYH
#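 Assay system – Procaspase-3 D3A mutant · Benchmarks – DMSO low control, extra-enzyme high control · Technique – 405 nm absorbance of p-nitroaniline, reads at 0 and 120 min · Doses – 8.5 µM nominal · Measure – % activation between DMSO and enzyme-spiked controls · Also added – Ac-DEVD-pNA chromogenic peptide substrate · Schedule – 1 h compound preincubation, 2 h substrate hydrolysis at 25 °C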
# PP5 primary – PP5 phosphatase inhibitors, primary screen, biochemical, fluorescence. Serine/threonine-protein phosphatase 5 (Homo sapiens), P53041. purified PP5c, OMFP substrate fluorescence. inhibition, % at 6.7 µM. hit rate 0.18% among 320,000. AID 1987, 2009;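 active means inhibition above the campaign's mean inhibition across all tested compounds plus 3 SD, cut at about 9.5% in these data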;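 further: 0% = DMSO only and 100% = 100 µM cantharidin control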
# proCasp7 act – procaspase-7 activators, primary screen, counter-screen for procaspase-3 activator project, biochemical, absorbance, HTS, human. AID 463210, 2010. activation, % at 8.5 µM. recombinant procaspase-7, Ac-DEVD-pNA absorbance 405 nm; D23A/D198A/D206A triple mutant, cannot self-cleave; scale: DMSO 0, 5 µM enzyme 100. hit rate 0.093% among 330,000;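 active means percent activation above the screen-wide mean plus 3 SD, cut at about 25% in these data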
#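 System: Procaspase-7 triple mutant (PC-7 D3A); measure: % activation from two-timepoint absorbance difference, scaled to controls; times: 1 h compound preincubation, 2 h substrate cleavage, 25 °C; also added: Ac-DEVD-pNA substrate, 400 µM as added; measured by: Epi-absorbance of released pNA at 405 nm, two timepoints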
# PP1 counter – PP1-alpha phosphatase inhibitors, primary screen, counter-screen for PP5 inhibitor project, biochemical, fluorescence, OMFP substrate, single point; purified PP1alpha; inhibition, % at 6.7 µM; hit rate 0.9% among 320,000; AID 2235, 2010;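 active means inhibition above the mean inhibition of all tested compounds plus 3 SD, computed separately for each screening campaign, cut at about 15% in these data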
# PP1 confirm – PP1 phosphatase inhibitors, confirmation, biochemical, fluorescence, OMFP substrate, triplicate; shares compounds with PP1 counter; purified PP1alpha; inhibition, % at 6.7 µM; hit rate 52% among 1,900; AID 2358, 2010;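 active means mean PP1 inhibition above a set limit taken from the earlier primary screen, cut at about 15% in these data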
# PP5 counter – PP5 phosphatase inhibition by PP1 hits, confirmation, counter-screen for PP1 inhibitor project, biochemical, fluorescence, triplicate; AID 2360, 2010; inhibition, % at 6.7 µM; purified PP5c, OMFP fluorescence; hit rate 4% among 1,900; shares compounds with PP1 counter;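 active means mean PP5 inhibition over triplicate wells above about 9.5% taken from the earlier PP1 screen, limit read from the data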
# Active calls of the source: *; x = no result shown.
SMILES,proCasp3 act,PP5 primary,proCasp7 act,PP1 counter,PP1 confirm,PP5 counter
COc1ccc(-n2c(Cn3c(=O)sc4ccccc43)nnc2SCC(=O)N2CCCC2)cc1,-0.4,1.2,-4.6,37.6*,-5.1,-6.1
Cn1c(=NC(=O)CS(=O)(=O)c2ccccc2)sc2ccccc21,4.4,0.6,2.1,-2.3,x,x
O=C(NNC(=O)c1cccnc1SCc1cccc([N+](=O)[O-])c1)c1ccccn1,4.9,-0.6,-3.1,20.0*,18.5*,-5.4
Cc1cc(C)n(Cc2ccc(C(=O)N/N=C/c3ccc(-c4ccc([N+](=O)[O-])cc4)o3)o2)n1,2.3,3.2,9.7,32.7*,27.8*,-1.2
COc1ccc(-c2nnc(NC(=O)c3ccc(S(=O)(=O)N4COCC4(C)C)cc3)o2)cc1,9.0,0.9,-6.8,29.7*,28.7*,-1.1
COc1ccc(CC(=O)OCC(=O)c2ccc(F)cc2)cc1,-0.5,x,11.3,x,x,x
CCc1nnc(NC(=O)CN2CCN(c3cccc(OC)c3)CC2)s1,1.1,0.9,11.1,33.6*,-4.3,-4.4
O=C(Cc1ccccc1)Nc1ccccc1C(=O)O,12.9,-0.6,0.3,0.7,x,x
O=C(O)C1C2CCC(O2)C1C(=O)Nc1ccc(OC(F)F)cc1 (stereo unspecified),-0.8,68.4*,-9.4,68.3*,11.8,26.4*
COc1cccc(/C=N/Nc2ccc([N+](=O)[O-])cn2)c1O,13.6,3.2,-14.8,34.1*,24.1*,-0.9
O=C(O)c1cc(-c2ccc(Cl)c(Cl)c2)n(-c2ccc(F)cc2)n1,0.4,-0.1,7.4,52.7*,48.8*,-5.2
CCc1nnc(NC(=O)CN2C(=O)N(C)C3(CCCCC3)C2=O)s1,-0.4,3.7,-8.4,-1.7,x,x
O=C(CSC1=NS(=O)(=O)c2ccccc2N1)Nc1ccccc1F,4.6,1.2,8.8,-4.8,x,x
CCN(CC)CCN(C(=O)c1ccc2c(c1)CCCC2)c1nc2cc(OC)c(OC)cc2s1,3.5,16.6*,1.5,24.4*,-3.1,1.6
Cn1c(=O)c(C(=O)NNC(=O)c2ccc(Br)cc2)c(O)c2ccccc21,1.7,0.1,-2.8,-0.2,x,x
Cc1cc(C)c(NS(=O)(=O)c2ccc(NC(=O)/C=C/C(=O)O)cc2)c(C)c1,3.0,2.8,0.5,-2.2,x,x
CC(=O)Nc1ccc(N=Cc2c(O)c(C(=O)Nc3ccccc3)cc3ccccc23)cc1,1.0,2.0,-2.8,-3.5,x,x
O=C(Nc1cc(S(=O)(=O)N2CCCCC2)ccc1O)c1ccccc1NS(=O)(=O)c1ccc(F)cc1,0.1,6.7,3.0,6.8,x,x
Cn1c(=NC(=O)CS(=O)(=O)c2ccccc2)sc2cc([N+](=O)[O-])ccc21,3.7,-1.0,-1.0,-2.5,x,x
CNC(=O)/C(C#N)=C/c1ccc(-c2ccc(Cl)cc2)o1,-16.4,4.3,-27.4,20.1*,15.8*,-3.4
Cc1cc(-c2csc(NC(=O)c3ccc(=O)[nH]c3)n2)c(C)n1Cc1ccco1,-5.3,0.9,-14.3,44.7*,33.6*,-0.9
O=c1[nH]c(NNC(=S)NC2CCCCC2)nc2c1C1(CCCC1)Cc1ccccc1-2,-3.8,1.3,-7.5,18.5*,0.5,-3.3
CCOc1ccc(/C=C2\SC(=S)N(CCC(=O)N(CCO)c3ccccc3)C2=O)cc1,-9.3,5.2,2.0,21.9*,8.2,4.0
COc1ccc(NC(=O)NNC(=O)COc2ccc3cc(Br)ccc3c2)c(OC)c1,-5.5,-1.3,-12.3,19.9*,23.3*,-6.2
